# Reference: ChEMBL document CHEMBL1148787, “Novel substituted (pyridin-3-yl)phenyloxazolidinones: antibacterial agents with reduced activity against monoamine oxidase A and increased solubility” (J Med Chem, 2007)
# What was measured:
# [1] = Half life in Wistar rat at 10 mg/kg, iv; format: ADME, organism-based; design: dose 10 mg/kg, route intravenous; conditions: in vivo
# In short: (§1)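 Groups of three Wistar Han rats; bolus injection via cannulated jugular vein at 2 or 10 mg/kg. Serial 200 µL whole-blood samples at time intervals; plasma levels by LC-MS/MS; parameters by noncompartmental analysis.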
# [2] = Clearance in Wistar rat at 10 mg/kg, iv; format: ADME, organism-based; design: dose 10 mg/kg, route intravenous; conditions: in vivo; in short: as §1
# [3] = Volume of distribution in Wistar rat at 10 mg/kg, iv; format: ADME, organism-based; design: dose 10 mg/kg, route intravenous; conditions: in vivo, read-out: Vdss; in short: as §1
# [4] = system: Staphylococcus aureus; assay: Antibacterial activity against methicillin-susceptible Staphylococcus aureus AP601055; format: functional
# In short: (§2)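 CLSI broth microdilution, 64 to 0.06 µg/mL, 2% DMSO final. Media: S. aureus, Mueller Hinton broth; H. influenzae, MHB plus 0.5% yeast extract, 15 µg/mL hematin, 1.5 µg/mL NAD; S. pneumoniae, MHB plus 0.65% lysed horse blood. 35 °C, aerobic (S. aureus) or 5% CO2.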
# [5] = system: Streptococcus pneumoniae; assay: Antibacterial activity against penicillin-susceptible Streptococcus pneumoniae AP671401; format: functional; in short: as §2
# [6] = system: Streptococcus pneumoniae; assay: Antibacterial activity against linezolid-resistant Streptococcus pneumoniae; format: functional
# In short: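 Broth microdilution per CLSI guidelines. Compounds were dissolved in 100% DMSO and diluted to 2% DMSO (v/v), 64 to 0.06 µg/mL, in 2.2% (w/v) Mueller Hinton broth with 0.65% (v/v) lysed horse blood. Plates were incubated at 35 °C in 5% CO2 and read at 620 nm.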
# [7] = system: Haemophilus influenzae; assay: Antibacterial activity against Haemophilus influenzae ATCC 51907; format: functional; in short: as §2
# [8] = Solubility by nephelometric analysis; format: physicochemical
# In short: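 Nephelometry after diluting compounds into the MAO-A assay mixture (100 mM potassium phosphate, pH 7.4).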
# [9] = biological target: T1, Amine oxidase [flavin-containing] A (Homo sapiens, UniProt P21397); assay: Inhibition of human liver MAOA expressed in yeast
# T1 sequence (P21397 whole entry): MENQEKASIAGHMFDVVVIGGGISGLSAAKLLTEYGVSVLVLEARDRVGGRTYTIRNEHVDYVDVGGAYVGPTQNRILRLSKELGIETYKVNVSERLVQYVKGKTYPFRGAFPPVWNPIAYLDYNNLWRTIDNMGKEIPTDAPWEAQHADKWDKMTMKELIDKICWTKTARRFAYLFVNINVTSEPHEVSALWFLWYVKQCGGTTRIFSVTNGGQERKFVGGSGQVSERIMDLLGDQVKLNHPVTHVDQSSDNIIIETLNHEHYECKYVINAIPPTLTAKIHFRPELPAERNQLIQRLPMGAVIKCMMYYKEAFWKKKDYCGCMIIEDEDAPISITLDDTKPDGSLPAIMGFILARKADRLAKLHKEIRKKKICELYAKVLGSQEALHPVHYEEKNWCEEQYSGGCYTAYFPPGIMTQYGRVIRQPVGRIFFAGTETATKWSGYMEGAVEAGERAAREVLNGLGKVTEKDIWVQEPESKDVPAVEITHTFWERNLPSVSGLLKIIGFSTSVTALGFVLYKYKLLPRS
# [10] = AUC in Wistar rat at 10 mg/kg, iv; format: ADME, organism-based; design: dose 10 mg/kg, route intravenous; conditions: plasma; in short: as §1
# [11] = Oral bioavailability in Wistar rat at 10 mg/kg, po; format: ADME, organism-based; conditions: in vivo
# In short: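 Wistar Han rats, groups of three; 10 mg/kg given by oral gavage, compared against iv dosing. Serial whole-blood sampling, plasma drug by LC-MS/MS, noncompartmental pharmacokinetic analysis.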
# [12] = organism: Homo sapiens; assay: Protein binding in human plasma; conditions: read-out: PPB (converted)
Compound,half-life [1],clearance [2],Vd [3],MIC [4],MIC [5],MIC [6],MIC [7],solubility kinetic [8],Ki [9],AUC [10],bioavailability [11],fraction unbound [12]
C[C@H](O)c1ccc(-c2ccc(N3C[C@H](Cn4ccnn4)OC3=O)cc2F)cn1,60 min,25 mL/min/kg,1.3 L/kg,0.5 µg/mL,< 0.06 µg/mL,1 µg/mL,2 µg/mL,> 400 µM,5.9 µM,6700 ng·h/mL,100%,
CO[C@@H](C)c1ccc(-c2ccc(N3C[C@H](Cn4ccnn4)OC3=O)cc2F)cn1,,,,1 µg/mL,0.25 µg/mL,4 µg/mL,16 µg/mL,> 400 µM,2.5 µM,,,
CC(C)(O)c1ccc(-c2ccc(N3C[C@H](Cn4ccnn4)OC3=O)cc2F)cn1,,,,1 µg/mL,0.25 µg/mL,2 µg/mL,8 µg/mL,200 µM,6 µM,,,
O=C1O[C@@H](Cn2ccnn2)CN1c1ccc(-c2ccc(C(O)CO)nc2)c(F)c1 (stereo not given in full),27 min,43 mL/min/kg,1 L/kg,0.25 µg/mL,< 0.06 µg/mL,1 µg/mL,1 µg/mL,> 400 µM,,3900 ng·h/mL,,0.54
O=C1O[C@@H](Cn2ccnn2)CN1c1ccc(-c2ccc(C(O)C3CCNCC3)nc2)c(F)c1 (stereo not given in full),,,,64 µg/mL,4 µg/mL,32 µg/mL,64 µg/mL,> 400 µM,136 µM,,,
CC(C)NCC(O)c1ccc(-c2ccc(N3C[C@H](Cn4ccnn4)OC3=O)cc2F)cn1 (stereo not given in full),,,,4 µg/mL,0.5 µg/mL,2 µg/mL,4 µg/mL,> 400 µM,> 178 µM,,,
CN(C)CC(O)c1ccc(-c2ccc(N3C[C@H](Cn4ccnn4)OC3=O)cc2F)cn1 (stereo not given in full),,,,4 µg/mL,0.25 µg/mL,2 µg/mL,4 µg/mL,> 400 µM,> 178 µM,,,
CC(=O)c1ccc(-c2ccc(N3C[C@H](Cn4ccnn4)OC3=O)cc2F)cn1,,,,0.25 µg/mL,< 0.06 µg/mL,0.5 µg/mL,2 µg/mL,50 µM,0.7 µM,,,
O=C(c1ccc(-c2ccc(N3C[C@H](Cn4ccnn4)OC3=O)cc2F)cn1)C1CNC1,,,,8 µg/mL,1 µg/mL,4 µg/mL,16 µg/mL,200 µM,4.5 µM,,,
O=C(Cn1ccnc1)c1ccc(-c2ccc(N3C[C@H](Cn4ccnn4)OC3=O)cc2F)cn1,,,,0.25 µg/mL,,0.5 µg/mL,2 µg/mL,12.5 µM,> 12 µM,,,
COCc1ccc(-c2ccc(N3C[C@H](Cn4ccnn4)OC3=O)cc2F)cn1,,,,0.5 µg/mL,0.13 µg/mL,1 µg/mL,4 µg/mL,100 µM,1.7 µM,,,
CO[C@H](C)c1ccc(-c2ccc(N3C[C@H](Cn4ccnn4)OC3=O)cc2F)cn1,,,,1 µg/mL,0.25 µg/mL,2 µg/mL,8 µg/mL,> 400 µM,3 µM,,,
